≈ marks a conversion by molar mass, not a printed value. Where “and” joins values, the source holds several entries; their conditions need not be identical. Equal entries are not always repeated.
What was measured:
Salmonella enteritidis = experiment: Compound was tested in vitro for antibacterial activity against Salmonella enteritidis E497 strain.; conditions: Salmonella enterica
Providencia rettgeri = experiment: Compound was tested in vitro for antibacterial activity against Providencia rettgeri AAB-137 strain.; assay type: functional
In short: (§1)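 Inocula grown on agar slants or in liquid M9 or Davis-Mingoli minimal medium for 7–16 h at 37 °C. Peptides dissolved in 50 mM potassium phosphate, pH 7.4, serially diluted 2- or 10-fold in the same buffer, filter-sterilized.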

Pseudomonas aeruginosa = experiment: Compound was tested in vitro for antibacterial activity against Pseudomonas aeruginosa 647 strain.; assay type: functional
In short: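 Broth microdilution MIC. Inocula were pre-grown on agar slants or in M9 or Davis-Mingoli minimal medium for 7–16 h at 37 °C. Peptides were dissolved in 50 mM potassium phosphate, pH 7.4, serially diluted 2- or 10-fold, and filter-sterilised. Wells held 10^5 cfu/mL in M-9 broth with thiamine and lysine, read after 16 h at 37 °C.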

Enterobacter cloacae [1] = experiment: Compound was tested in vitro for antibacterial activity against Enterobacter cloacae P99 strain; assay type: functional
In short: as §1

[2] = Compound was tested in vitro for antibacterial activity against Citrobacter sp 2404 strain.; assay type: functional
In short: as §1

Escherichia coli = experiment: Compound was tested in vitro for antibacterial activity against Escherichia coli CB64 strain; assay type: functional
In short: as §1

Klebsiella pneumoniae = experiment: Compound was tested in vitro for antibacterial activity against Klebsiella pneumoniae 4200 strain.; assay type: functional
In short: as §1

Serratia marcescens = experiment: Compound was tested in vitro for antibacterial activity against Serratia marcescens ATCC 13880 strain; assay type: functional
In short: as §1

Enterobacter cloacae [3] = experiment: Reversal of antibacterial activity by the compound, expressed as agar disc zone size with LL-DAP (0.19 ug/disc); assay type: functional
Enterobacter cloacae [4] = experiment: Reversal of antibacterial activity by the compound, expressed as agar disc zone size with LL-DAP (0.38 ug/disc); No zone; assay type: functional, organism-based
Enterobacter cloacae [5] = experiment: Reversal of antibacterial activity by the compound, expressed as agar disc zone size with L-Ala-LL-DAP (6.5 ug/disc); assay type: functional
Enterobacter cloacae [6] = experiment: Reversal of antibacterial activity by the compound, expressed as agar disc zone size with LL-DAP (0.0 ug/disc); assay type: functional
Enterobacter cloacae [7] = experiment: Reversal of antibacterial activity by the compound, expressed as agar disc zone size with L-Ala-LL-DAP (0.0 ug/disc); assay type: functional
Enterobacter cloacae [8] = experiment: Reversal of antibacterial activity by the compound, expressed as agar disc zone size with L-Ala-LL-DAP (26 ug/disc); No zone; assay type: functional, organism-based
Enterobacter cloacae [9] = experiment: Reversal of antibacterial activity by the compound, expressed as agar disc zone size with LL-DAP (0.76 ug/disc); No zone; assay type: functional, organism-based

SMILES | MIC (Salmonella enteritidis) | MIC (Providencia rettgeri) | MIC (Pseudomonas aeruginosa) | MIC (Enterobacter cloacae [1]) | MIC [2] | MIC (Escherichia coli) | MIC (Klebsiella pneumoniae) | MIC (Serratia marcescens) | Zone size (Enterobacter cloacae [3]) | Zone size (Enterobacter cloacae [4]) | Zone size (Enterobacter cloacae [5]) | Zone size (Enterobacter cloacae [6]) | Zone size (Enterobacter cloacae [7]) | Zone size (Enterobacter cloacae [8]) | Zone size (Enterobacter cloacae [9])
O=C(O)CCCC[C@H](NC(=O)[C@@H]1CCCN1)C(=O)O | > 1000 µg/mL | 250 µg/mL (≈ 918 µM) | – | 250 µg/mL (≈ 918 µM) | 250 µg/mL (≈ 918 µM) | 500 µg/mL (≈ 1840 µM) | 63 µg/mL (≈ 231 µM) | > 1000 µg/mL | – | – | – | – | – | – | –
NC(CCCCC(=O)O)C(=O)O (centres undefined) | > 1000 µg/mL | – | > 1000 µg/mL | > 1000 µg/mL | > 1000 µg/mL | > 1000 µg/mL | 500 µg/mL (≈ 2850 µM) | > 1000 µg/mL | – | – | – | – | – | – | –
N[C@@H](CCCCC(=O)O)C(=O)N1CCC[C@H]1C(=O)O | > 1000 µg/mL | 4 µg/mL (≈ 14.7 µM) | – | 8 µg/mL (≈ 29.4 µM) | > 1000 µg/mL | > 1000 µg/mL | 16 µg/mL (≈ 58.8 µM) | > 1000 µg/mL | – | – | – | – | – | – | –
CC(N)C(=O)NCCP(=O)(O)O (centres undefined) [ALAFOSALIN] | 50 µg/mL (≈ 255 µM) | > 100 µg/mL | > 100 µg/mL | 100 µg/mL (≈ 510 µM) | 25 µg/mL (≈ 127 µM) | < 0.1 µg/mL | 1.6 µg/mL (≈ 8.16 µM) | 1.6 µg/mL (≈ 8.16 µM) | – | – | – | – | – | – | –

The next compounds have a lower MIC (Salmonella enteritidis) than those just listed; values first:

MIC (Salmonella enteritidis) | MIC (Providencia rettgeri) | MIC (Pseudomonas aeruginosa) | MIC (Enterobacter cloacae [1]) | MIC [2] | MIC (Escherichia coli) | MIC (Klebsiella pneumoniae) | MIC (Serratia marcescens) | SMILES | Zone size (Enterobacter cloacae [3]) | Zone size (Enterobacter cloacae [4]) | Zone size (Enterobacter cloacae [5]) | Zone size (Enterobacter cloacae [6]) | Zone size (Enterobacter cloacae [7]) | Zone size (Enterobacter cloacae [8]) | Zone size (Enterobacter cloacae [9])
16 µg/mL (≈ 65 µM) | 4 µg/mL (≈ 16.2 µM) | 1000 µg/mL (≈ 4060 µM) | 4 µg/mL (≈ 16.2 µM) | 8 µg/mL (≈ 32.5 µM) | 16 µg/mL (≈ 65 µM) | 16 µg/mL (≈ 65 µM) | 8 µg/mL (≈ 32.5 µM) | C[C@H](N)C(=O)N[C@@H](CCCCC(=O)O)C(=O)O | – | – | – | – | – | – | –
2 µg/mL (≈ 6.3 µM) | 125 µg/mL (≈ 394 µM) | – | 63 µg/mL (≈ 199 µM) | 250 µg/mL (≈ 788 µM) | 31 µg/mL (≈ 97.7 µM) | 1000 µg/mL (≈ 3150 µM) | 16 µg/mL (≈ 50.4 µM) | C[C@H](N)C(=O)N[C@@H](C)C(=O)N[C@@H](CCCCC(=O)O)C(=O)O | 17 mm and 21 mm | No zone | 9 mm and 15 mm | 25 mm | 25 mm | No zone | No zone
8 µg/mL (≈ 32.5 µM) | < 1 µg/mL | > 1000 µg/mL | 4 µg/mL (≈ 16.2 µM) | 2 µg/mL (≈ 8.12 µM) | 2 µg/mL (≈ 8.12 µM) | 8 µg/mL (≈ 32.5 µM) | 2 µg/mL (≈ 8.12 µM) | C[C@H](NC(=O)[C@@H](N)CCCCC(=O)O)C(=O)O | – | – | – | – | – | – | –

Reference: ChEMBL document CHEMBL1123511, “Peptides of 2-aminopimelic acid: antibacterial agents that inhibit diaminopimelic acid biosynthesis” (1986)
